For series [1] the following is noted: sublingual, male volunteers; ref De Groot et al., 1995; cited from earlier work.
The nature of series [2]: Plasma oxytocin pharmacokinetics, phase 1 single-dose study. The series is classed as in vivo, human.
A short description of series [3]: Safety and tolerability. The series is classed as in vivo, human. The note with it: IM 10 IU (17 μg); N = 16. The method, boiled down: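 Healthy female volunteers in a single-centre, single-blind, fixed-sequence phase 1 study received a single IM dose of test compound, 10 IU, alongside inhaled dosing sessions. Adverse events and serious adverse events were recorded throughout the study. Spirometry, clinical laboratory tests, vital signs, ECG intervals, physical examination and cardiac telemetry were checked at set post-dose times. Follow-up visit 7–21 days after the last inhaled dose. Data were summarised descriptively.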

Where [4] appears, read: female, human, plasma, im, 10 IU.

Regarding oxytocin [sublingual oxytocin], in series [1], the absorption half-life result is “long absorption half-life”, the bioavailability entry is reported as “poor bioavailability” and the lag time entry is given as “long lag time”.
Broadly, the AUC(0-t) is exposure summed from dosing to a finite time, without extrapolation to infinity. In general, Cmax refers to the highest concentration seen after dosing. As usually defined, the half-life is the time in which the quantity being followed falls by half. The low end stands for rapid decline, the high end for slow decline. For `CC[C@H](C)[C@@H]1NC(=O)[C@H](Cc2ccc(O)cc2)NC(=O)[C@@H](N)CSSC[C@@H](C(=O)N2CCC[C@H]2C(=O)N[C@@H](CC(C)C)C(=O)NCC(N)=O)NC(=O)[C@H](CC(N)=O)NC(=O)[C@H](CCC(N)=O)NC1=O` [IM oxytocin, oxytocin], in series [2] (IM 10 IU, LLQ 2 pg/mL), the “subjects in whom plasma oxytocin remained quantifiable up to 4 h” value is reported as 5/16. Besides, the “AUC(0–3 h), adjusted geometric mean” value in series [2] (IM 10 IU, plasma, mixed-effect model, PK population) turned out to be 0.12761 ng·h/mL. In addition, in series [2] (setting [4]), the AUC(0-t) stood at 0.12 ng·h/mL, the concentration peaked (Cmax) at 0.19 ng/mL, the half-life is 38.4 min and the level at 0.5 h is 0.0822 ng/mL. For the same molecule, the tmax in series [2] (setting [4]) is 10.2 min. Moreover, in series [2] (following IM administration (10 IU), plasma), the tmax was ~ 10 min. Also, in series [3], the “AE that led to discontinuation of study drug or withdrawal from the study, number of subjects” value stood at 0; the “Deaths, number of AEs” value turned out to be 0; the “Deaths, number of subjects” value came to 0; the “Headache (drug-related), number of AEs” value is on record as 1. Besides, in series [3], the “Led to discontinuation of study drug or withdrawal from the study, number of AEs” value came to 0 and the “Non-fatal SAEs, number of subjects” value was found to be 0.

The record behind these values is paper PMC5552226 (EBioMedicine, 2017).
